Series [1] has as its target T1, Glucose-dependent insulinotropic receptor (Mus musculus) (UniProt Q7TQP3).
T1 sequence (whole entry): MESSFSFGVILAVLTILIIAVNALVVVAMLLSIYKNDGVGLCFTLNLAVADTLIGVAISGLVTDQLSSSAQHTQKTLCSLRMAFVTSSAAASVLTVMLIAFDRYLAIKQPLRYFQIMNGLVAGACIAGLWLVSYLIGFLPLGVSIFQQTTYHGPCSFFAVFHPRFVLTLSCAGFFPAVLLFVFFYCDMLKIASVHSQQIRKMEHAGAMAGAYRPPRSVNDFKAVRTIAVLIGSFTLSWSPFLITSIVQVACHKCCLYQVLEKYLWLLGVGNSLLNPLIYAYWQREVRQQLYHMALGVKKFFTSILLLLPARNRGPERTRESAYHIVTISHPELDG
The experiment in a line: Agonist activity at mouse GPR119 expressed in CHO cells co-expressing Galpha15 assessed as increase in intracellular cAMP level after 60 mins by HTRF assay relative to control. It is filed as functional, cell-based. In short, it runs like this:
(§1)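 EC50 values are means of at least 2 independent experiments, with a few single determinations. Maximal response is reported as the percentage of cAMP stimulation at the maximal dose tested, normalised to an internal agonist control set as 100%.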
(Changes in cAMP serve as a functional read-out for many G protein-coupled receptors.)

In series [2] the target is T2, Glucose-dependent insulinotropic receptor (Homo sapiens) (UniProt Q8TDV5).
T2 sequence (whole entry): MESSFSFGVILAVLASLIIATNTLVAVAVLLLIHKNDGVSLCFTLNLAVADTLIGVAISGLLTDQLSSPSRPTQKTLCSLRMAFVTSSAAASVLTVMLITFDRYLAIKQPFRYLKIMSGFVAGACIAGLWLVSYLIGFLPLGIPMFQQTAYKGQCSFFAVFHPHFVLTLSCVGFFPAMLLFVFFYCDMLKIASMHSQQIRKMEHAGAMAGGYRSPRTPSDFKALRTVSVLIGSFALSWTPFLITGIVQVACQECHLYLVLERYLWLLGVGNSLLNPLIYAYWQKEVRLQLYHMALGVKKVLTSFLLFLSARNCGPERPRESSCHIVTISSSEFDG
The experiment in a line: Agonist activity at human GPR119 expressed in HEK293 cells assessed as increase in intracellular cAMP level after 60 mins by HTRF assay relative to control. It is filed as functional, cell-based. An outline of the steps: as §1

For series [3], the target named is T3, Glucose-dependent insulinotropic receptor (Homo sapiens, UniProt Q8TDV5).
T3 sequence (Q8TDV5 whole entry): T2 sequence (whole entry)
The experiment in a line: Agonist activity at human GPR119 expressed in HEK293 cells assessed as increase in intracellular cAMP level after 60 mins by HTRF assay. It is filed as functional, cell-based. In short, it runs like this: (§2)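 cAMP stimulation is also given as % control at the top concentration, relative to an internal agonist control set at 100% cAMP stimulation. EC50 values are means of at least 2 independent experiments, except for two compounds.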

Series [4] can be described thus: Kinetic solubility in fasted state simulated intestinal fluid at pH 6.5. Type of series: physicochemical. The conditions noted are these: read-out: Kinetic_solubility.
Series [5] in a line: Half life in Wistar Han rat at 0.5 mg/kg, iv by LC-MS/MS analysis. The conditions noted are these: in vivo. It is filed as ADME, organism-based.
Series [6] deals with T4, Voltage-gated inwardly rectifying potassium channel KCNH2 (Homo sapiens, UniProt Q12809).
T4 sequence (Q12809 whole entry): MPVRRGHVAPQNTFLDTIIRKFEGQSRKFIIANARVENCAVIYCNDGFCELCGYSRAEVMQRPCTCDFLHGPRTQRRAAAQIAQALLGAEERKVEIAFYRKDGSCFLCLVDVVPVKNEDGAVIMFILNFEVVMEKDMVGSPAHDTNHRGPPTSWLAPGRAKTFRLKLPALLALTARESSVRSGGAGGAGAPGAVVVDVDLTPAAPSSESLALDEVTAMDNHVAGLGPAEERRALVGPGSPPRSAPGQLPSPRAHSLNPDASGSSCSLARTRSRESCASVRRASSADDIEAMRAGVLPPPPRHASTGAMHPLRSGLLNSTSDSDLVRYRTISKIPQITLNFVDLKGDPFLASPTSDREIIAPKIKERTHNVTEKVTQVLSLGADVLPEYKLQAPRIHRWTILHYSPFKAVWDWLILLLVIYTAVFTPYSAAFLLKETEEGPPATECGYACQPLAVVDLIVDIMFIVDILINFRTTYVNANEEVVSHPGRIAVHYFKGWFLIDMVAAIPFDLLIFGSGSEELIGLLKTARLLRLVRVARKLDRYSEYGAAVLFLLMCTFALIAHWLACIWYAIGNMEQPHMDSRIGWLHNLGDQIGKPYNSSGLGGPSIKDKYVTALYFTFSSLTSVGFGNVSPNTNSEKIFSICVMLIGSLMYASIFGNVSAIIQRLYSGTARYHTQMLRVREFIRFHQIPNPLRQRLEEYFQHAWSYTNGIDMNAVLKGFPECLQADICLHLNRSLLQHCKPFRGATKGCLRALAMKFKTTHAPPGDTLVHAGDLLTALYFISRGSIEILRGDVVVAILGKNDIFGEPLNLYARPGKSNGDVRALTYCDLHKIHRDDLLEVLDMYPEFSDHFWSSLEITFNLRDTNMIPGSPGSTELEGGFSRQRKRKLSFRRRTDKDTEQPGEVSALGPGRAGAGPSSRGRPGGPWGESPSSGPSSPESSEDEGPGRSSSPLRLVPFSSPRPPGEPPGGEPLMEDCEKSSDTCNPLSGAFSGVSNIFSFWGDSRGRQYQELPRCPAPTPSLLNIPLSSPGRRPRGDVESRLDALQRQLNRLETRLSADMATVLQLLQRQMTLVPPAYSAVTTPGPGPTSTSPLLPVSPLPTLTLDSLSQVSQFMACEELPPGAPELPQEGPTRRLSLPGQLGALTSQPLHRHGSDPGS
Series [7] addresses T4, Voltage-gated inwardly rectifying potassium channel KCNH2. The experiment in a line: Inhibition of human ERG by PatchXpress method.
Series [8] has as its target T5, Glucose-dependent insulinotropic receptor (Mus musculus, UniProt Q7TQP3).
T5 sequence (Q7TQP3 whole entry): T1 sequence (whole entry)
Nature of the series: Agonist activity at mouse GPR119 expressed in CHO cells co-expressing Galpha15 assessed as increase in intracellular cAMP level after 60 mins by HTRF assay. It is filed as functional, cell-based. An outline of the steps:
as §2

Here are results for twelve molecules from ChEMBL document CHEMBL3994654, “Discovery of phenyl acetamides as potent and selective GPR119 agonists” (Bioorg Med Chem Lett, 2017).

Broadly, the EC50 is the concentration giving half of the maximal effect. Broadly, the half-life is the time needed for the level to fall by half in the phase considered. In general, IC50 refers to the midpoint of a concentration-inhibition curve. The low end stands for greater potency in that assay, the high end for weaker potency in that assay.

Molecules are shown by their SMILES. ≈ marks a conversion by molar mass, not a printed value. Where only a bound is given, the exact number is not on record here.

Take `CC1(OC(=O)N2CCC([C@H]3C[C@H]3CCOc3ccc(CC(=O)N4CCC4)c(F)c3)CC2)CC1`: the Activity turned out to be 115% in series [1] and 127% in series [2]. In addition, the figures for the EC50 in series [3] and in series [8] were 3.3 nM and 6.6 nM, respectively. For the same molecule, the solubility kinetic in series [4] was 138 µM (≈ 63.3 µg/mL). In series [5], the half-life is 1.6 h. In addition, the half-maximal inhibitory concentration (IC50) in series [6] was found to be 23000 nM; in series [7], 8600 nM.
With `O=C(Cc1ccc(OCC[C@@H]2C[C@@H]2C2CCN(c3ncc(Cl)cn3)CC2)nc1)N1CCC1`, the Activity was found to be 133% in series [1] and 112% in series [2]. Moreover, the EC50 was 9.4 nM in series [3] and 5.1 nM in series [8]. Further, the solubility kinetic in series [4] is 83 µM (≈ 37.8 µg/mL). This molecule came in with a concentration for half-maximal inhibition (IC50) in series [6] of 2100 nM.
Regarding `COCc1cnc(N2CCC([C@H]3C[C@H]3CCOc3ccc(CC(=O)N4CCC4)c(F)c3)CC2)nc1`, the Activity was 90% in series [1] and 82% in series [2]. The results for the EC50 in series [3] and in series [8] were 0.7 nM and 1.6 nM, respectively. For the same molecule, the solubility kinetic in series [4] is 152 µM (≈ 73.4 µg/mL). In addition, the half-life in series [5] was 1.9 h. Moreover, inhibition in series [6] was half-maximal at 19000 nM (IC50).
With `O=C(Cc1ccc(OCC[C@@H]2C[C@@H]2C2CCN(c3ncc(Cl)cn3)CC2)cc1)N1CCC1`, the Activity in series [1] was determined as 93%; in series [2], 82%. The results for the EC50 in series [3] and in series [8] were 0.8 nM and 0.5 nM, respectively. Moreover, the solubility kinetic in series [4] was 97 µM (≈ 44.1 µg/mL). The molecule further showed a half-life in series [5] of 4.7 h. For the same molecule, half-maximal inhibition in series [6] (IC50) was put at 7400 nM.
As to `O=C(Cc1ccc(OCC[C@@H]2C[C@@H]2C2CCN(c3ncc(Cl)cn3)CC2)cc1F)N1CCCCC1`, the Activity is 92% in series [1] and 116% in series [2]. The concentration giving a half-maximal response (EC50) in series [3] was 1.5 nM; in series [8], 2.2 nM. Also, the solubility kinetic in series [4] is 124 µM (≈ 62.1 µg/mL). Moreover, the 50% inhibitory concentration (IC50) in series [6] worked out at 3300 nM.
Turning to `O=C(Cc1ccc(OCC[C@@H]2C[C@@H]2C2CCN(c3ncc(Cl)cn3)CC2)c(F)c1)N1CCC1`, the values for the Activity in series [1] and in series [2] were 91% and 106%, respectively. Moreover, the 50% effective concentration (EC50) came out at 2.2 nM in series [3] and 1.6 nM in series [8]. Further, the solubility kinetic in series [4] is 65 µM (≈ 30.7 µg/mL).
`CCc1cnc(N2CCC([C@H]3C[C@H]3CCOc3ccc(CC(=O)N4CCC4)c(F)c3)CC2)nc1`: the Activity in series [1] was 111%; in series [2] it was 103%. Moreover, the EC50 in series [3] is 0.4 nM; in series [8] it was 0.84 nM. Also, the solubility kinetic in series [4] was 140 µM (≈ 65.3 µg/mL). The same molecule returned an IC50 in series [6] of 3200 nM.
Regarding `O=C(Cc1ccc(OCC[C@@H]2C[C@@H]2C2CCN(c3ncc(Cl)cn3)CC2)cc1)NC1CC1`, the Activity in series [1] was found to be 91%; in series [2] it was 104%. The EC50 came out at 1.8 nM in series [3] and 1.5 nM in series [8]. Also, the solubility kinetic in series [4] was 22 µM (≈ 10 µg/mL). In series [6], this molecule returned an IC50 of more than 60000 nM.
Consider `NC(=O)Cc1ccc(OCC[C@@H]2C[C@@H]2C2CCN(c3ncc(Cl)cn3)CC2)cc1`, for which the Activity is 68% in series [1] and 85% in series [2]. The results for the EC50 in series [3] and in series [8] were 67 nM and 16 nM, respectively.
Take `O=C(Cc1ccc(OCC[C@@H]2C[C@@H]2C2CCN(c3ncc(Cl)cn3)CC2)cc1F)N1CCC1`: the Activity in series [1] came out at 146%; in series [2] it was 106%. Further, the 50% effective concentration (EC50) in series [3] turned out to be 0.2 nM; in series [8], 0.4 nM. Besides, the solubility kinetic in series [4] was 137 µM (≈ 64.8 µg/mL). In series [5], this molecule gave a half-life of 6.9 h. In series [6], this molecule had a half-maximal inhibitory concentration (IC50) of 3300 nM.
As for `CC(C)c1noc(N2CCC([C@H]3C[C@H]3CCOc3ccc(CC(=O)N4CCC4)c(F)c3)CC2)n1`, the figures for the Activity in series [1] and in series [2] were 102% and 78%, respectively. Further, the concentration for a half-maximal effect (EC50) in series [3] stood at 2 nM; in series [8], 6.7 nM. Besides, the solubility kinetic in series [4] is 126 µM (≈ 59.3 µg/mL). The molecule also showed a half-life in series [5] of 1.8 h. In series [6], this molecule had a half-inhibitory concentration (IC50) of 7000 nM.
Regarding `O=C(Cc1ccc(OCC[C@@H]2C[C@@H]2C2CCN(c3ncc(Cl)cn3)CC2)cc1F)N1CC(O)C1`, the Activity in series [1] was 110%; in series [2] it was 89%. In addition, the figures for the EC50 in series [3] and in series [8] were 0.8 nM and 6.7 nM, respectively. Further, the solubility kinetic in series [4] is 144 µM (≈ 70.4 µg/mL). Further, the half-life in series [5] was 3.5 h.
